Measurements reported in ChEMBL document CHEMBL3044620, “Cinnamic acid inhibits growth but stimulates production of pathogenesis factors by in vitro cultures of Fusarium oxysporum f.sp. niveum” (2008).

Experiments:
[1] = tested on: Fusarium oxysporum f. sp. niveum; experiment: Stimulation of cellulase activity in Fusarium oxysporum f. sp. niveum at 1600 mg/L measured 7 days post compound treatment by DNS method; type: functional
[2] = tested on: Fusarium oxysporum f. sp. niveum; experiment: Stimulation of proteinase activity in Fusarium oxysporum f. sp. niveum at 1600 mg/L measured 7 days post compound treatment; type: functional
Neurospora crassa = experiment: Growth inhibition of Neurospora crassa assessed as inhibition of mycelial growth at 200 mg/L; type: functional; conditions: read-out: GI
[3] = tested on: Fusarium oxysporum f. sp. niveum; experiment: Growth inhibition of Fusarium oxysporum f. sp. niveum assessed as inhibition of mycelium dry weight at 1600 mg/L measured 7 days post compound treatment; type: functional; conditions: 168 h
Method in brief: (§1)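 Strain NJAUS-1 was grown in 30 mL potato dextrose broth (pH 4.5, HCl), inoculated with a 5 mm plug from a 7-day PDA culture. Flasks were shaken at 170 rpm, 28 °C, for 7 days. Mycelium was filtered and dried at 80 °C for 12 h to constant dry weight. Cinnamic acid was tested at 200–1600 mg L-1; controls received sterile water. Three replicates, mean ± SE.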

[4] = tested on: Fusarium oxysporum f. sp. niveum; experiment: Stimulation of amylase activity in Fusarium oxysporum f. sp. niveum at 1600 mg/L measured 7 days post compound treatment by DNS method (reference value: 3.7 +/- 0.5 umol/min/ml); type: functional
[5] = tested on: Fusarium oxysporum f. sp. niveum; experiment: Stimulation of amylase activity in Fusarium oxysporum f. sp. niveum at 400 mg/L measured 7 days post compound treatment by DNS method (reference value: 3.7 +/- 0.5 umol/min/ml); type: functional
[6] = tested on: Fusarium oxysporum f. sp. niveum; experiment: Stimulation of cellulase activity in Fusarium oxysporum f. sp. niveum at 1600 mg/L measured 7 days post compound treatment by DNS method (reference value: 0.03 +/- 0.1 umol/min/ml); type: functional
[7] = tested on: Fusarium oxysporum f. sp. niveum; experiment: Stimulation of proteinase activity in Fusarium oxysporum f. sp. niveum at 1600 mg/L measured 7 days post compound treatment (reference value: 0.42 +/- 0.2 U//min/ml); type: functional
[8] = tested on: Fusarium oxysporum f. sp. niveum; experiment: Stimulation of pectinase activity in Fusarium oxysporum f. sp. niveum at 1600 mg/L measured 7 days post compound treatment by DNS method (reference value: 0.01 +/- 0.0 U//ml/min); type: functional
[9] = tested on: Fusarium oxysporum f. sp. niveum; experiment: Stimulation of mycotoxin production in Fusarium oxysporum f. sp. niveum at 1600 mg/L measured 7 days post compound treatment by spectrophotometry (reference value: 26.9 +/- 4.9 ug/mL); type: functional
[10] = tested on: Fusarium oxysporum f. sp. niveum; experiment: Growth inhibition of Fusarium oxysporum f. sp. niveum assessed as reduction in sporulation measured 7 days post compound treatment; type: functional, organism-based
Method in brief: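 FON was grown 7 days in modified Bilay and Joffe's medium (4.0 g sodium carboxymethyl cellulose, pH 4) with cinnamic acid at 200–1600 mg L-1 or a water control. Broth was diluted 10-5–10-7, and 0.1 mL was spread on PDA and incubated in the dark at 28 °C for 4 days. Colonies were counted and converted to conidia per culture. Three replicates, mean ± SE.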

[11] = tested on: Fusarium oxysporum f. sp. niveum; experiment: Growth inhibition of Fusarium oxysporum f. sp. niveum assessed as reduction in conidial germination measured […]; type: functional, organism-based
Method in brief: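 Conidia came from a 7-day liquid culture (28 °C), collected by filtration and diluted in sterile water. 0.1 mL was spread on 2% water agar plates containing cinnamic acid (200–1600 mg L-1; water control) and incubated at 28 °C for 3 days. Colonies were counted daily. Three replicate plates per treatment.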

[12] = tested on: Fusarium oxysporum f. sp. niveum; experiment: Growth inhibition of Fusarium oxysporum f. sp. niveum assessed as colony diameter at 1600 mg/L measured 7 days post compound treatment (reference value: 7.0 +/- 0.63 cm); type: functional
[13] = tested on: Fusarium oxysporum f. sp. niveum; experiment: Growth inhibition of Fusarium oxysporum f. sp. niveum assessed as reduction in hyphal growth measured 7 days post compound treatment; type: functional, organism-based
[14] = tested on: Fusarium oxysporum f. sp. niveum; experiment: Growth inhibition of Fusarium oxysporum f. sp. niveum assessed as mycelium dry weight at 1600 mg/L measured 7 days post compound treatment (reference value: 0.22 +/- 0.01 g); type: functional; method in brief: as §1
[15] = tested on: Fusarium oxysporum f. sp. niveum; experiment: Stimulation of proteinase activity in Fusarium oxysporum f. sp. niveum at 1600 mg/L measured 7 days post compound treatment by Tseng and Mount method

O=C(O)/C=C/c1ccccc1 [CINNAMIC ACID]
Activity [1]: 2006% | Activity [2]: 760% | inhibition of growth at 200 µg/mL (Neurospora crassa): 94% | inhibition at 1600 µg/mL [3]: 63.3% | Activity [4]: 4.6 µmol/min/mL | Activity [5]: 5.2 µmol/min/mL | Activity [6]: 0.33 µmol/min/mL | Activity [7]: 3.21 U/min/ml | Activity [8]: 0.052 U/ml/min | Activity [9]: 13.25 µg/mL | growth inhibition (GI) [10]: Dose-dependent effect | growth inhibition (GI) [11]: Dose-dependent effect | Activity [12]: 0 cm | growth inhibition (GI) [13]: Dose-dependent effect | Activity [14]: 0.08 g | Activity [15]: 760%
